The source of these data is ChEMBL document CHEMBL5331136, “Design, Synthesis, and Biological Evaluation of Novel Spiro Imidazobenzodiazepines to Identify Improved Inhaled Bronchodilators” (J Med Chem, 2023).

A short description of data set [1]: Aqueous solubility of the compound at […] under shaking condition for 24 hrs by UV absorbance based analysis. The note with it: buffer, 24 h. The class given is physicochemical.
Data set [2] deals with GABA-A receptor; anion channel (Rattus norvegicus) (UniProt O09028+P15431+P18506+P18508+P19969+P20236+P23574+P23576+P28471+P28473+P30191+P62813+P63079+P63138+Q91ZM7+Q9ES14). Kind of data set: Displacement of [3H]flunitrazepam from GABAA receptor in rat brain extract at 10 uM relative to control. The class given is tissue-based. (In general: Displacement assays read how much labelled ligand stays bound in the presence of the test substance.)

Another data set concerns HEK293. The data set is described as follows: Cytotoxicity against HEK293 cells assessed as lethal dose measured after 18 hrs by CellTiter-Glo assay. The note with it: Homo sapiens, read-out: LD50 (the source's name). The class given is functional. In a few lines: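 HEK293T cells grown in DMEM/high glucose with NEAA, HEPES, pen/strep, 10% heat-inactivated FBS. Plated 15,000 cells/well, then 4 h at 37 °C, 5% CO2. Compound added as 1:3 serial dilutions, top final concentration 300 µM. After 18 h, read luminescence by CellTiter-Glo. DMSO negative control, aminoketone positive control. Three independent experiments in quadruplicate, variable-slope nonlinear regression.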

Values after ≈ are worked out from the molar mass of the structure shown.

`CCOC(=O)c1ncn2c1C1(CCCCC1)N=C(c1ccccc1F)c1cc(Br)ccc1-2`: the solubility in data set [1] came to 141 µM (≈ 70 µg/mL). The compound also came in with an Activity in data set [2] of 74%. For the same compound, the CC50 in the data set on HEK293 was 96 µM.
Take `O=C1Nc2ccc(Br)cc2C(c2ccccc2F)=NC12CC2`: the solubility in data set [1] came to 321 µM (≈ 115 µg/mL). In data set [2], this compound yielded an Activity of 97%. Besides, the CC50 with HEK293 is greater than 150 µM.
For `CCOC(=O)c1ncn2c1C1(CC1)N=C(c1ccccc1F)c1cc(C3CC3)ccc1-2`, the solubility in data set [1] was determined as 96 µM (≈ 39.9 µg/mL). Further, in data set [2], the Activity turned out to be 22%. The CC50 with HEK293 was greater than 120 µM.
The like results for `CCOC(=O)c1ncn2c1C1(CCC1)N=C(c1ccccc1F)c1cc(Br)ccc1-2` were, in that order, 186 µM (≈ 87.1 µg/mL), 83% and greater than 120 µM.
The like results for `C#Cc1ccc2c(c1)C(c1ccccc1F)=NC1(CC1)C1C(C(=O)OCC)N=CN21` (configuration not stated) were, in that order, 53 µM (≈ 21.3 µg/mL), 56% and greater than 150 µM.
The like results for `CCOC(=O)c1ncn2c1C1(CC1)N=C(c1ccccc1F)c1cc(Cl)ccc1-2` were, in that order, 54 µM (≈ 22.1 µg/mL), 34% and greater than 150 µM.
In data set [1], `CCOC(=O)c1ncn2c1C1(CCCC1)N=C(c1ccccc1F)c1cc(Br)ccc1-2` had a solubility of 144 µM (≈ 69.5 µg/mL). The Activity in data set [2] is 19%. For the same compound, the CC50 with HEK293 stood at 106 µM.
The corresponding values for `CCOC(=O)c1ncn2c1C(C)(C)N=C(c1ccccc1F)c1cc(Br)ccc1-2` are 103 µM (≈ 47 µg/mL), 78% and greater than 150 µM.
The corresponding values for `O=C1Nc2ccc(Br)cc2C(c2ccccc2F)=NC12CCC2` are 109 µM (≈ 40.7 µg/mL), 71% and greater than 150 µM.
The corresponding values for `O=C1Nc2ccc(Br)cc2C(c2ccccc2F)=NC12CCCCC2` are 94 µM (≈ 37.7 µg/mL), 33% and 87 µM.
With `O=C1Nc2ccc(Br)cc2C(c2ccccc2F)=NC12CCCC2`, the solubility in data set [1] turned out to be 98 µM (≈ 38 µg/mL). In data set [2], this compound yielded an Activity of 13%. For the same compound, in the data set on HEK293, the CC50 was greater than 120 µM.
In data set [1], `CC1(C)N=C(c2ccccc2F)c2cc(Br)ccc2NC1=O` yielded a solubility of 319 µM (≈ 115 µg/mL). The Activity in data set [2] was determined as 70%. Moreover, in the data set on HEK293, the CC50 is greater than 150 µM.
The like results for `CCOC(=O)c1ncn2c1C1(CC1)N=C(c1ccccc1F)c1cc(Br)ccc1-2` were, in that order, 141 µM (≈ 64.1 µg/mL), 94% and greater than 120 µM.
The compound `O=C1Nc2ccc(Cl)cc2C(c2ccccc2F)=NC12CC2` registered a solubility in data set [1] of 39 µM (≈ 12.3 µg/mL). Also, the Activity in data set [2] was determined as 90%. For the same compound, the CC50 with HEK293 was greater than 150 µM.

The term solubility denotes the concentration that dissolves in the medium under given conditions. A higher solubility goes with much dissolved substance.
